In ChEMBL document CHEMBL5244263, “Studies on fragment-based design of allosteric inhibitors of human factor XIa” (Bioorg Med Chem, 2020):
pIC50: −log10 of the molar value. The source made the active and inactive calls. The calls are words filed in the database; no cut-off is given here.

Key:
[1] = molecular target: Chymotrypsinogen A (Bos taurus) (UniProt P00766); test: Inhibition of bovine alpha-chymotrypsin at 500 uM by chromogenic substrate hydrolysis assay
[2] = molecular target: Coagulation factor IX (Homo sapiens) (UniProt P00740); test: Inhibition of human FIXa at 500 uM by chromogenic substrate hydrolysis assay
Chain of Coagulation factor IX (Homo sapiens) (P00740 47-191 limits assumed): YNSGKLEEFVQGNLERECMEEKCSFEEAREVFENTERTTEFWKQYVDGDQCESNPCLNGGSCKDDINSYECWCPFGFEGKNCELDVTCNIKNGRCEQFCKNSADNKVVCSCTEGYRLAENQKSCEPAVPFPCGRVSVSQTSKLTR
Chain of Coagulation factor IX (Homo sapiens) (P00740 227-461 limits assumed): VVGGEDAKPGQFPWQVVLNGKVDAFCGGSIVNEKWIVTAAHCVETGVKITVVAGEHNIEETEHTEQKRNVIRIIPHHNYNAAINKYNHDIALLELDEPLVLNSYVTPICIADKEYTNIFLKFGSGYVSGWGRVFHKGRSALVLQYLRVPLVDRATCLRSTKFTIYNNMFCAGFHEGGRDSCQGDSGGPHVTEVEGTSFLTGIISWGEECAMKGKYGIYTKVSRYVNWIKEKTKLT

[3] = molecular target: Prothrombin (Homo sapiens) (UniProt P00734); test: Inhibition of human thrombin at 500 uM by chromogenic substrate hydrolysis assay
Coagulation factor XI [4] = molecular target: T1, Coagulation factor XI (Homo sapiens, UniProt P03951); test: Inhibition of human FXIa using S-2366 as chromogenic substrate preincubated with enzyme for 10 mins followed by substrate addition by spectrophotometric analysis
T1 sequence (P03951 19-387 limits assumed): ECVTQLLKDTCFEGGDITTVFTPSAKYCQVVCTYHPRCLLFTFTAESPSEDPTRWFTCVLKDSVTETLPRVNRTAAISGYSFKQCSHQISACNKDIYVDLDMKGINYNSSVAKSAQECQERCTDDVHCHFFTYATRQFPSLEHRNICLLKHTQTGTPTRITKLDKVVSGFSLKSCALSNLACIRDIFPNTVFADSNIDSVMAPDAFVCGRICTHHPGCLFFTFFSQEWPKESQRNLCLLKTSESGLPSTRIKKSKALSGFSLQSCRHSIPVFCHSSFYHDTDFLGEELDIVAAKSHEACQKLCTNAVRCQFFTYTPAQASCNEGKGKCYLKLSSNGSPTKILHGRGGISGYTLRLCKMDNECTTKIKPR
T1 sequence (P03951 388-625 limits assumed): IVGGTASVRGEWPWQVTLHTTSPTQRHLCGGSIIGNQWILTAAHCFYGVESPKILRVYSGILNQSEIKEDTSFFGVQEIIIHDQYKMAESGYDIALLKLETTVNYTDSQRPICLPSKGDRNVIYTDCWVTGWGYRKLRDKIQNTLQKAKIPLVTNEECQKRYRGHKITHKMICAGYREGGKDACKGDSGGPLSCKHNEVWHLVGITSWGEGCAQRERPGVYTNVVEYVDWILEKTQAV

[5] = molecular target: Plasma kallikrein (Homo sapiens) (UniProt P03952); test: Inhibition of Kallikrein in human plasma at 500 uM by chromogenic substrate hydrolysis assay; format: cell-free
Chain of Plasma kallikrein (Homo sapiens) (P03952 20-390 limits assumed): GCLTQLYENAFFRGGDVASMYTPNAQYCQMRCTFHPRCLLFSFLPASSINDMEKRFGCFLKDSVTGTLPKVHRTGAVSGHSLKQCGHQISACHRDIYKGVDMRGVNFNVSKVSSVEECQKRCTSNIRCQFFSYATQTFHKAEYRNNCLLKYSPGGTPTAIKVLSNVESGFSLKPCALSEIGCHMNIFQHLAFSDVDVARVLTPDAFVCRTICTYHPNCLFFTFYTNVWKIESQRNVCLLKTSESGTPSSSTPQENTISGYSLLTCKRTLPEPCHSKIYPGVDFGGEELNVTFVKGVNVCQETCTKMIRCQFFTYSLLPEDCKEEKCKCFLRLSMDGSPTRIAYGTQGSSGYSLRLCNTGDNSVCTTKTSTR
Chain of Plasma kallikrein (Homo sapiens) (P03952 391-638 limits assumed): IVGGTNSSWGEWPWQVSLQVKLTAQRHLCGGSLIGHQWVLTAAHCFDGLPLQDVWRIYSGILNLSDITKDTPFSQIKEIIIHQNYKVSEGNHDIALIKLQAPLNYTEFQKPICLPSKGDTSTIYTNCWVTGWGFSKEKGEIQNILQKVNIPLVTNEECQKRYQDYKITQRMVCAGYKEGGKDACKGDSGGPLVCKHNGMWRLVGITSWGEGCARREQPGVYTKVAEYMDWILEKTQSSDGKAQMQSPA

[6] = molecular target: Coagulation factor X (Homo sapiens) (UniProt P00742); test: Inhibition of human FXa using methoxycarbonyl-D-cyclohexylglycyl-Gly-Arg-p-nitroanilide as substrate at 500 uM by chromogenic substrate hydrolysis assay
Chain of Coagulation factor X (Homo sapiens) (P00742 41-179 limits assumed): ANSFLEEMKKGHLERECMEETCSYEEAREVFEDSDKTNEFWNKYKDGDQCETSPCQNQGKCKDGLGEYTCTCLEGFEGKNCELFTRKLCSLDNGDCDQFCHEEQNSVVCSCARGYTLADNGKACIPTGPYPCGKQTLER
Chain of Coagulation factor X (Homo sapiens) (P00742 235-488 limits assumed): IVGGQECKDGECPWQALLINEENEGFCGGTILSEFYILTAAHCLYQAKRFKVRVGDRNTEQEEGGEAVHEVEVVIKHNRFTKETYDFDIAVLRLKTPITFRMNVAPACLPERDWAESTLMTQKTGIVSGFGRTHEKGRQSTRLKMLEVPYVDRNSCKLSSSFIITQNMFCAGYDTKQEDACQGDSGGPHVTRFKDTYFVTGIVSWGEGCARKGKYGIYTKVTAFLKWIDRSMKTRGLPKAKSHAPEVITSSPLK

Bos taurus = species: Bos taurus; test: Inhibition of bovine trypsin using S-2222 as chromogenic substrate at 500 uM by chromogenic substrate hydrolysis assay
[7] = molecular target: T2, Coagulation factor VII (Homo sapiens) (UniProt P08709); test: Inhibition of FVIIa (unknown origin) at 500 uM by chromogenic substrate hydrolysis assay
T2 sequence (whole entry): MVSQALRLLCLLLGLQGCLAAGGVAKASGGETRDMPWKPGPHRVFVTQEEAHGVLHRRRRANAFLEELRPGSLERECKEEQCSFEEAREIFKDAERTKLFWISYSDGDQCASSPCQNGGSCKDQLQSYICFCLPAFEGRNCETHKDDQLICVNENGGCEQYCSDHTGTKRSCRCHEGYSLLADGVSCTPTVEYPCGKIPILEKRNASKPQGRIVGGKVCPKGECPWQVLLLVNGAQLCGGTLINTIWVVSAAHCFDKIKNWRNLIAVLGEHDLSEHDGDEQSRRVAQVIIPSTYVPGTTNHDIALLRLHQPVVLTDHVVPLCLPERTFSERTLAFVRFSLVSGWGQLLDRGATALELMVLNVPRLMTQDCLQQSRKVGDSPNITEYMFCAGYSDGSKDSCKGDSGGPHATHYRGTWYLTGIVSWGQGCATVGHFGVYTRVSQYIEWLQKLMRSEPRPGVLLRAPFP

[8] = Selectivity for inhibition of human FXIa over bovine alpha-chymotrypsin
Homo sapiens [9] = species: Homo sapiens; test: Selectivity for inhibition of human FXIa over human thrombin
[10] = Selectivity for inhibition of human FXIa over bovine trypsin
Coagulation factor XI [11] = molecular target: T1, Coagulation factor XI; test: Inhibition of human FXIa using S-2366 as chromogenic substrate preincubated with enzyme for 10 mins followed by substrate addition by spectrophotometric analysis relative to control; parameters: concentration or dose not given beside the values
Method in brief: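 hFXIa (0.765 nM final) preincubated with inhibitor or reference solution for 10 min at 37 °C in pH 7.4 buffer (50 mM Tris-HCl, 150 mM NaCl, 0.1% PEG8000, 0.02% Tween80). S-2366 (345 μM final) then added, and residual activity read on a microplate reader.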

Homo sapiens [12] = species: Homo sapiens; test: Selectivity for inhibition of human FXIa over human FIXa
Homo sapiens [13] = species: Homo sapiens; test: Selectivity for inhibition of human FXIa over FVIIa (unknown origin)
Homo sapiens [14] = species: Homo sapiens; test: Selectivity for inhibition of human FXIa over Kallikrein in human plasma; format: cell-free
Homo sapiens [15] = species: Homo sapiens; test: Selectivity for inhibition of human FXIa over human FXa

| SMILES | inhibition [1] | inhibition [2] | inhibition [3] | pIC50 (Coagulation factor XI [4]) | inhibition [5] | inhibition [6] | inhibition (Bos taurus) | inhibition [7] | Selectivity ratio [8] | Selectivity ratio (Homo sapiens [9]) | Selectivity ratio [10] | inhibition (Coagulation factor XI [11]) [%] | Selectivity ratio (Homo sapiens [12]) | Selectivity ratio (Homo sapiens [13]) | Selectivity ratio (Homo sapiens [14]) | Selectivity ratio (Homo sapiens [15]) |
| --- | --- | --- | --- | --- | --- | --- | --- | --- | --- | --- | --- | --- | --- | --- | --- | --- |
| O=c1c(OS(=O)(=O)O)c(-c2ccc(OS(=O)(=O)O)c(OS(=O)(=O)O)c2)oc2cc(OS(=O)(=O)O)cc(OCc3cn(CCCCCCCn4c(-c5ccc(OS(=O)(=O)O)cc5)nc5ccccc5c4=O)nn3)c12 | inactive | inactive | inactive | 3.86 | inactive | inactive | inactive | inactive |  |  |  |  |  |  |  |  |
| O=c1c2ccccc2nc(-c2ccc(OS(=O)(=O)O)cc2)n1Cc1ccccc1Cn1c(-c2ccc(OS(=O)(=O)O)cc2)nc2ccccc2c1=O | inactive | inactive | inactive | 4.24 | inactive | inactive | inactive | inactive | > 63 | > 63 | > 63 | 87 | > 63 | > 63 | > 63 | > 63 |
| O=c1c(OS(=O)(=O)O)c(-c2ccc(OS(=O)(=O)O)c(OS(=O)(=O)O)c2)oc2cc(OS(=O)(=O)O)cc(OCc3cn(CCCCCCCCn4c(-c5ccc(OS(=O)(=O)O)cc5)nc5ccccc5c4=O)nn3)c12 | inactive | inactive | inactive | 3.88 | inactive | inactive | inactive | inactive |  |  |  |  |  |  |  |  |
| O=c1c2ccccc2nc(-c2ccc(OS(=O)(=O)O)cc2)n1Cc1cccc(Cn2c(-c3ccc(OS(=O)(=O)O)cc3)nc3ccccc3c2=O)c1 | inactive | inactive | inactive | 4.12 | inactive | inactive | inactive | inactive | > 63 | > 63 | > 63 | 96 | > 63 | > 63 | > 63 | > 63 |
| O=c1c2ccccc2nc(-c2cccc(OS(=O)(=O)O)c2)n1CCCCCn1c(-c2cccc(OS(=O)(=O)O)c2)nc2ccccc2c1=O | inactive | inactive | inactive | 4.05 | inactive | inactive | inactive | inactive | > 63 | > 63 | > 63 | 96 | > 63 | > 63 | > 63 | > 63 |
| O=c1c2ccccc2nc(-c2cccc(OS(=O)(=O)O)c2)n1Cc1cccc(Cn2c(-c3cccc(OS(=O)(=O)O)c3)nc3ccccc3c2=O)c1 | inactive | inactive | inactive | 4.22 | inactive | inactive | inactive | inactive | > 63 | > 63 | > 63 | 92 | > 63 | > 63 | > 63 | > 63 |
| O=c1c2ccccc2nc(-c2cccc(OS(=O)(=O)O)c2)n1Cc1ccccc1Cn1c(-c2cccc(OS(=O)(=O)O)c2)nc2ccccc2c1=O | inactive | inactive | inactive | 4.03 | inactive | inactive | inactive | inactive | > 63 | > 63 | > 63 | 93 | > 63 | > 63 | > 63 | > 63 |
| O=c1c2ccccc2nc(-c2cccc(OS(=O)(=O)O)c2)n1CCOCCn1c(-c2cccc(OS(=O)(=O)O)c2)nc2ccccc2c1=O | inactive | inactive | inactive | 3.40 | inactive | inactive | inactive | inactive | > 63 | > 63 | > 63 | 94 | > 63 | > 63 | > 63 | > 63 |
| O=c1c2ccccc2nc(-c2ccc(OS(=O)(=O)O)cc2)n1CCCCCCCn1c(-c2ccc(OS(=O)(=O)O)cc2)nc2ccccc2c1=O | inactive | inactive | inactive | 4.64 | inactive | inactive | inactive | inactive | > 63 | > 63 | > 63 | 96 | > 63 | > 63 | > 63 | > 63 |
| O=c1c2ccccc2nc(-c2ccc(OS(=O)(=O)O)cc2)n1CCCCCCCCn1cc(Cn2c(-c3ccc(OS(=O)(=O)O)cc3)nc3ccccc3c2=O)nn1 | inactive | inactive | inactive | 4.41 | inactive | inactive | inactive | inactive | > 63 | > 63 | > 63 | 100 | > 63 | > 63 | > 63 | > 63 |
| O=c1c(OS(=O)(=O)O)c(-c2ccc(OS(=O)(=O)O)c(OS(=O)(=O)O)c2)oc2cc(OS(=O)(=O)O)cc(OCc3cn(CCCCCCCCCn4c(-c5ccc(OS(=O)(=O)O)cc5)nc5ccccc5c4=O)nn3)c12 | inactive | inactive | inactive | 4.43 | inactive | inactive | inactive | inactive |  |  |  |  |  |  |  |  |
| O=c1c(OS(=O)(=O)O)c(-c2ccc(OS(=O)(=O)O)c(OS(=O)(=O)O)c2)oc2cc(OS(=O)(=O)O)cc(OCc3cn(CCCCCCCCCCn4c(-c5ccc(OS(=O)(=O)O)cc5)nc5ccccc5c4=O)nn3)c12 | inactive | inactive | inactive | 4.29 | inactive | inactive | inactive | inactive |  |  |  |  |  |  |  |  |
